The values that follow come from publication PMC6034632 (Science translational medicine, 2017).

*1 amine or outer side, *2 acyl side, *3 side chain or, on linkers, in order; H or OH if unused. Where a SMILES comes first, the peptide text is derived from it. Bridges are numbered along the chain shown (N, C = ends). [ ]: non-standard residue; d: D form. The star is where a group is joined. Leu(3R-OH,Nα-propionyl) = CCC(=O)N[C@H](C(=O)*)[C@H](O)C(C)C; X1 = CC(C)[C@@H](O[*:3])[C@H](N[*:1])C(=O)[*:2]; NMeT = CN[C@H](C(=O)O)[C@@H](C)O; dPhLac = O=C(O)[C@H](O)Cc1ccccc1; NMeA = CN[C@@H](C)C(=O)O; NMeDha = C=C(NC)C(=O)O

In data set [1] the test system is NK1R endocytosis in HEK293 cells. Briefly: BRET assay of SP-induced NK1R endocytosis. The data set is classed as cell-based, human. Particulars: SP 1 or 10 nM. The method in brief: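 NK1R C-terminally fused to RLUC8 was co-expressed in HEK293 cells with Venus-tagged KRAS (plasma membrane marker) or RAB5A (early endosome marker). Receptor proximity to each compartment was tracked as SP-induced BRET over time. Observations were in triplicate, n ≥ 3 experiments.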
On the technique in general: BRET reads energy transfer from a luciferase to a nearby fluorophore.

For the next data set, the system named is HEK-NK1R cells. The experiment in a line: Endocytosis of fluorescent Alexa Fluor 568–SP. Type of data set: cell-based, human.
Data set [2] deals with nuclear ERK activity (NK1R, HEK293 cells). The experiment in a line: FRET biosensor NucEKAR, SP-induced nuclear ERK activity. The note with it: for SP stimulation of nuclear ERK: SP 1 nM, HEK293, NucEKAR. The data set is classed as cell-based, human. Put shortly:
(§1)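 HEK293 cells expressed NK1R plus a genetically encoded FRET biosensor targeted to the cytosol, nucleus or plasma membrane (ERK, PKC or cAMP sensors). Ratiometric imaging followed time courses after SP, with the maximal signal set by a positive control. Responses were integrated as area under the curve.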

The test system of data set [3] is cytosolic PKC activity (NK1R, HEK293 cells). Briefly: FRET biosensor CytoCKAR, SP-induced cytosolic PKC activity. The data set is classed as cell-based, human. The note with it: SP 1 nM. The method in brief:
as §1

The subject of data set [4] is cytosolic cAMP (NK1R, HEK293 cells). The experiment in a line: FRET biosensor CytoEpac2, SP-induced cytosolic cAMP. Type of data set: cell-based, human. Particulars: SP 1 nM. Put shortly: as §1
In data set [5] the test system is cytosolic ERK activity (NK1R, HEK293 cells). The experiment in a line: FRET biosensor CytoEKAR, SP-induced cytosolic ERK activity. The note with it: SP 1 nM. Type of data set: cell-based, human. The method in brief: as §1
Data set [6] relates to plasma membrane cAMP (NK1R, HEK293 cells). Briefly: FRET biosensor pmEpac2, SP-induced plasma membrane cAMP. The data set is classed as cell-based, human. Particulars: SP 1 nM. Put shortly: as §1
Data set [7] concerns plasma membrane PKC activity (NK1R, HEK293 cells). The experiment in a line: FRET biosensor pmCKAR, plasma membrane PKC activity. Type of data set: cell-based, human. Particulars: SP 1 nM. Put shortly: as §1
Data set [8] concerns NK1R-positive neurons in lamina I of the dorsal horn. The experiment in a line: Cell-attached patch clamp recordings of SP-induced firing in spinal cord slices. Type of data set: cell-based, rat. The note with it: for reduction of number of SP-stimulated action potentials: compared to controls; for inhibition of SP-induced firing time of lamina I neurons: slices preincubated with inhibitor, versus vehicle control. The method in brief:
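Cell-attached patch clamp recordings were made from second-order lamina I neurons in rat spinal cord slices. SP was applied at 1 μM for 2 min, then washed out. Slices were exposed to test compound for 60 min, washed, and challenged with SP 60 min later. Firing rate was taken as events per 2 min normalized to the 2-min rate, and duration as time to the last action potential. Six to 7 neurons per group.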
(The patch-clamp technique gives a direct electrical read-out from membranes.)

In data set [9] the test system is NK1R-IR endocytosis in spinal neurons. Briefly: SP-induced NK1R-IR endocytosis in spinal cord slices. Type of data set: cell-based. Particulars: rat spinal cord slices, SP 1 μM 5 min.
The test system of the next data set is lamina I/IIo neurons. Briefly: EPSC induced by primary afferent stimulation. The data set is classed as cell-based. The note with it: n = 11 neurons.
Data set [10] relates to SP and CGRP release from dorsal spinal cord. Briefly: Capsaicin-stimulated neuropeptide release from segments of dorsal spinal cord. Particulars: segments of mouse dorsal spinal cord, n = 6 experiments.
Data set [11] relates to pERK in lamina I/II dorsal horn neurons. The experiment in a line: Capsaicin-stimulated ERK phosphorylation in dorsal horn neurons in vivo. The note with it: rat, intrathecal inhibitor, intraplantar capsaicin.
The test system of data set [12] is contralateral paw withdrawal. The note with it: mouse, in vivo.
Data set [13] deals with capsaicin-evoked mechanical allodynia. The experiment in a line: Capsaicin-evoked mechanical allodynia in rat. Type of data set: in vivo. The note with it: intrathecal.
Data set [14] deals with formalin nocifensive response. Briefly: Nocifensive behavior after intraplantar formalin. The data set is classed as in vivo, mouse. Particulars: mice, intrathecal endocytosis inhibitors.
For data set [15], the system named is HEK293 / HEK-NK1R-GFP cells. Briefly: Uptake and trafficking of tripartite probes. The data set is classed as cell-based, human. The note with it: effect of dynamin inhibitor. Put shortly:
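HEK293 or HEK-NK1R–GFP cells were incubated with Cy5-labelled cholestanol-conjugated probes, either continuously for 4 hours or as a 30 or 60 min pulse, washed and recovered 4 hours. NK1R-GFP cells received SP to drive receptor endocytosis. Localization to plasma membrane and RAB5A-RFP– or NK1R-GFP–positive endosomes was imaged, with or without dynamin inhibitor.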

The next data set deals with motor behavior. The note with it: mouse, in vivo.
A further data set relates to PKCα. The note with it: cited from earlier work.
The subject of data set [16] is capsaicin-induced mechanical allodynia. The data set is classed as in vivo, mouse. The note with it: mice, intrathecal injection 3 hours before intraplantar capsaicin.
The target of a further data set is NK1R (HEK-NK1R cells) (Homo sapiens, UniProt P25103). Briefly: SP-stimulated Ca2+ signaling. Type of data set: cell-based. Particulars: 10 nM antagonist.
Sequence of NK1R (HEK-NK1R cells) (P25103 whole entry, species assumed): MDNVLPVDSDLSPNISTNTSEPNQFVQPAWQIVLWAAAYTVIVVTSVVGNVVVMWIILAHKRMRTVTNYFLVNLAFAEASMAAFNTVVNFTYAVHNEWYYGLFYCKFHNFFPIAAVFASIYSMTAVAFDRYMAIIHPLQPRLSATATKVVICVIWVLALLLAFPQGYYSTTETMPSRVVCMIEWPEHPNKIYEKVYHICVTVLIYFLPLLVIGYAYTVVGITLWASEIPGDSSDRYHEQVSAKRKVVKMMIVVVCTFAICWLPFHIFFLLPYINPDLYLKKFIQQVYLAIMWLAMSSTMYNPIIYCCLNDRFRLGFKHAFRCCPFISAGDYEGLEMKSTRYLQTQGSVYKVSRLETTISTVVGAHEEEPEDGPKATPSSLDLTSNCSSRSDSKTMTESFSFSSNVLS
The test system of data set [17] is CFA-induced mechanical hyperalgesia. The experiment in a line: CFA-induced mechanical hyperalgesia, von Frey. Particulars: mice, intrathecal 36 hours after intraplantar CFA. The data set is classed as in vivo, mouse. The method in brief:
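Mice received intraplantar CFA; 36 hours later test compound was given intrathecally. Mechanical hyperalgesia was read as von Frey filament withdrawal responses of the CFA-injected paw over the following hours. Groups were compared to control by ANOVA with Dunnett's test.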

Data set [18] relates to NK1R-IR in lamina I neurons. Briefly: NK1R endocytosis in spinal neurons in vivo after intraplantar capsaicin. The note with it: rat, intraplantar capsaicin alone (vehicle-treated control 80.7 ± 1.6), 10 min.
Data set [19] can be described thus: Degradation by membranes prepared from spinal cord. Type of data set: in vitro ADME, mouse.
Where [20] appears, read: rat spinal cord slices, SP 1 μM 2 min.

For the molecule `O=C(N/N=C/c1cc(O)c(O)cc1O)c1cc2ccccc2cc1O` [Dy4, Dyngo-4a], the “SP-induced NK1R endocytosis” value in data set [1] is listed as “inhibited NK1R endocytosis”. In the data set on HEK-NK1R cells, the “endocytosis of fluorescent Alexa Fluor 568–SP” value is listed as “inhibited endocytosis”. Besides, in data set [2], the “SP stimulation of nuclear ERK” value is on record as “abolished”. In data set [3], the “SP stimulation of cytosolic PKC” value is “abolished”. Moreover, the “SP stimulation of cytosolic cAMP” value in [4] was “abolished”. Further, the “SP activation of cytosolic ERK” value in data set [5] is reported as “did not affect”. Besides, in data set [6], the “SP activation of plasma membrane cAMP” value was “did not affect”. Moreover, the “plasma membrane PKC activity” value in data set [7] is listed as “amplified plasma membrane PKC activity”. In addition, in data set [8] (setting [20]), the “initial onset of SP-induced firing” value was “did not affect the initial onset”; the “sustained SP-induced firing (firing rate and firing time)” value is given as “prevented the sustained response”. Besides, the “SP-induced firing rate (events per 2 min, normalized to rate at 2 min)” value in data set [8] (rat spinal cord slices, SP 1 μM 2 min, endocytosis inhibitor) was 342.1 ± 120.7 events per 2 min. Also, the “SP-stimulated NK1R-IR endocytosis in spinal neurons” value in [9] was “inhibited NK1R endocytosis”. Moreover, the “generation of excitatory postsynaptic currents (EPSCs)” value in the data set on lamina I/IIo neurons is “did not affect”. For the same molecule, in [10], the “capsaicin-stimulated release of SP or CGRP” value is “did not affect”. For the same molecule, the “capsaicin-stimulated ERK activation in spinal neurons” value in data set [11] is on record as “prevented capsaicin-stimulated ERK activation”. The “withdrawal responses of the contralateral paw” value in [12] is “did not affect”. Also, the “capsaicin-evoked mechanical allodynia in rat” value in data set [13] was “inhibited capsaicin-evoked mechanical allodynia”. In addition, the “nocifensive response to intraplantar formalin” value in data set [14] was “blunted both the early (noninflammatory) and late (inflammatory) phases”. The “uptake of Chol-conjugated tripartite probes” value in [15] is reported as “inhibited uptake”. For the same molecule, the rotarod latency result in the data set on motor behavior is recorded as “did not affect”.
For `O=C(O)CN(CCOCCOCCN(CC(=O)O)CC(=O)O)CC(=O)O` [EGTA], in [3], the “SP stimulation of cytosolic PKC” value is “prevented activation of cytosolic PKC”. Further, in [4], the “SP stimulation of cytosolic cAMP” value is “prevented SP generation of cytosolic cAMP”.
On to `CN(C)CCCn1cc(C2=C(c3c[nH]c4ccccc34)C(=O)NC2=O)c2ccccc21` [GF109203X], for which, in [4], the “SP stimulation of cytosolic cAMP” value is given as “prevented SP generation of cytosolic cAMP”. Further, in data set [8], the “reduction of number of SP-stimulated action potentials” value is on record as 61 ± 15% and the “inhibition of SP-induced firing time of lamina I neurons” value was 56.8 ± 8.2%. Besides, in the data set with PKCα, the “inhibiting PKCα” value was 4 % control.
`FC(F)(F)c1cc(CO[C@H]2CCCN[C@H]2c2ccccc2)cc(C(F)(F)F)c1` [L-733,060]: the capsaicin-evoked mechanical allodynia result in data set [16] is “antinociceptive only at 1 hour”. For the same molecule, on NK1R (HEK-NK1R cells), the “% inhibition against 1 nM SP, Ca2+ signaling” value was determined as 40.8 ± 8.9%.
With `O=C1NC(=NS(=O)(=O)c2cccc3ccccc23)S/C1=C\c1ccc(Br)cc1` [PS2, Pitstop-2], the “SP-induced NK1R endocytosis” value in data set [1] was “inhibited NK1R endocytosis”. In addition, in the data set on HEK-NK1R cells, the “endocytosis of fluorescent Alexa Fluor 568–SP” value was “inhibited endocytosis”. Further, the “SP stimulation of nuclear ERK” value in data set [2] is on record as “abolished”. Besides, the “SP stimulation of cytosolic PKC” value in data set [3] is “abolished”. Also, the “SP stimulation of cytosolic cAMP” value in [4] is reported as “abolished”. Moreover, in data set [5], the “SP activation of cytosolic ERK” value is reported as “did not affect”. For the same molecule, in [6], the “SP activation of plasma membrane cAMP” value is listed as “did not affect”. In data set [7], the “plasma membrane PKC activity” value is “amplified plasma membrane PKC activity”. In addition, the “capsaicin-stimulated release of SP or CGRP” value in [10] was “did not affect”. The “capsaicin-stimulated ERK activation in spinal neurons” value in [11] is reported as “prevented capsaicin-stimulated ERK activation”. Further, the “withdrawal responses of the contralateral paw” value in data set [12] is on record as “did not affect”. In data set [14], the “nocifensive response to intraplantar formalin” value was “blunted both the early (noninflammatory) and late (inflammatory) phases”. In addition, in the data set with motor behavior, the rotarod latency result is listed as “did not affect”.
Turning to `CC(C)Oc1cccc(CC(=O)N2CCC[C@@](CC[N+]34CCC(c5ccccc5)(CC3)CC4)(c3ccc(Cl)c(Cl)c3)C2)c1.[Cl-]` [SR140,333], in [2] (pulse-incubated 30 min, washed, SP 4 hours later), the “SP-induced nuclear ERK (endosomal NK1R) 4 hours after pulse” value is “unable to effectively inhibit persistent NK1R signaling in endosomes”. Also, the CFA mechanical hyperalgesia result in data set [17] was “minor”.
Regarding `N#CC(=C(/N)Sc1ccccc1N)/C(C#N)=C(/N)Sc1ccccc1N` [U0126], in data set [8], the “reduction of number of SP-stimulated action potentials” value came out at 84 ± 5% and the “inhibition of SP-induced firing time of lamina I neurons” value is recorded as 67.5 ± 8.3%.
Regarding `COc1ccc2c(c1)CC[C@@H]1[C@@H]2CC[C@]2(C)[C@@H](NCCCCCCN3C(=O)C=CC3=O)CC[C@@H]12` [U73122], the “SP stimulation of cytosolic PKC” value in data set [3] is listed as “prevented activation of cytosolic PKC”.
Regarding `C=C1C(=O)N[C@@H](C)C(=O)N(C)[C@@H](C)C(=O)N[C@@H]([C@H](OC(=O)[C@@H](NC(=O)CC)[C@H](O)C(C)C)C(C)C)C(=O)N(C)[C@@H]([C@@H](C)OC)C(=O)O[C@H](C(C)C)[C@H](NC(C)=O)C(=O)O[C@H](Cc2ccccc2)C(=O)N1C` [UBO-QIC] (Ac-[X1][dPhLac][NMeDha]A[NMeA][X1](Leu(3R-OH,Nα-propionyl))[NMeT](Me); ester 1-C), the “SP-induced NK1R endocytosis” value in data set [1] is on record as “did not affect NK1R endocytosis”. Moreover, the “SP stimulation of nuclear ERK” value in [2] was “prevented SP activation of nuclear ERK”. Besides, the “SP stimulation of cytosolic PKC” value in data set [3] is reported as “prevented activation of cytosolic PKC”. Also, the “SP stimulation of cytosolic cAMP” value in data set [4] was “prevented SP generation of cytosolic cAMP”.
Take `COc1cc(CNC(=O)CCCC/C=C/C(C)C)ccc1O` [capsaicin]: the “% NK1R-IR within 0.5 μm of plasma membrane” value in [18] is 42.1 ± 5.6%.
For substance P [SP], the “degradation by spinal cord membranes” value in [19] was “rapidly degraded”.
